SMILES strings stand for the structures. A value given as a limit tells only on which side of the number the result lay.

The first series deals with T1, Steroid 17-alpha-hydroxylase/17,20 lyase (Homo sapiens, UniProt P05093).
T1 sequence (P05093 whole entry): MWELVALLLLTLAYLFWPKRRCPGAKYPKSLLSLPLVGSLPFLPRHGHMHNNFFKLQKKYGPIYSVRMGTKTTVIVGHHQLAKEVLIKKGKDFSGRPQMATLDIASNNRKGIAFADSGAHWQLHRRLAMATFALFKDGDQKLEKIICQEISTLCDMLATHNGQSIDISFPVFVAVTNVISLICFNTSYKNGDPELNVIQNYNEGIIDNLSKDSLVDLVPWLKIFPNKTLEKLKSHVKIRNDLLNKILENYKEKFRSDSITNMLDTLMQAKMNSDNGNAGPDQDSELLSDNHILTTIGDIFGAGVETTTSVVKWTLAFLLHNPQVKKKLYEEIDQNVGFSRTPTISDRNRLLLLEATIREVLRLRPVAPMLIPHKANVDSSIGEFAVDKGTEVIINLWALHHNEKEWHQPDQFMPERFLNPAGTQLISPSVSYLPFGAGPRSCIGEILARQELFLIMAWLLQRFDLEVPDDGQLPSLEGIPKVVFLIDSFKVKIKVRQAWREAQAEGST
Briefly: Inhibition of human testicular microsomal Cytochrome P450 17A1. In outline:
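Human testis microsomes (orchidectomy tissue from untreated prostate cancer patients, stored at -70 °C, diluted in 0.1 M phosphate buffer). Radiometric: 10 μM [21-3H]-17α-hydroxypregnenolone, NADPH-generating system, pH 7.4, 10 min preincubation, then ~90 µg protein for 60 min under O2 at 34 °C. [3H]acetic acid measured in aqueous phase after chloroform extraction and charcoal. IC50 from log-log regression; six concentrations.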
For `C[C@]12CC[C@H]3[C@@H](CC=C4C[C@@H](O)CC[C@@]43C)[C@@H]1CC[C@@H]2c1cnc[nH]1`, the IC50 came to 66 nM.
The same measure, in the same setting: in the case of `C[C@]12CCC(=O)C=C1CCC1C2CC[C@]2(C)C(c3ccno3)=CCC12` (some centres not stated) it was 39 nM; in that of `C[C@]12CCC(=O)C=C1CCC1C2CC[C@@]2(C)C1CC[C@@H]2c1cnc[nH]1` (some centres not stated), 58 nM.
The compound `C[C@]12CCC(=O)C=C1CCC1C2CC[C@@]2(C)C1CC[C@@H]2C1N=CC=N1` (some centres not stated) yielded a Conc of 400 nM.
`C[C@]12CC[C@H](O)CC1=CC[C@@H]1[C@@H]2CC[C@]2(C)C(c3ncc[nH]3)=CC[C@@H]12` returned an IC50 of 21 nM.
Same read-out and setting: in the case of `C[C@]12CC[C@H](O)CC1=CC[C@@H]1[C@@H]2CC[C@]2(C)C(c3c[nH]cn3)=CC[C@@H]12` it was 24 nM.
The same measure, in the same setting: in the case of `C[C@]12CCC(=O)C=C1CCC1C2CC[C@]2(C)C(c3cnc[nH]3)=CCC12` (some centres not stated) it was 50 nM.
On the same count and under the same terms, in the case of `C[C@]12CC[C@H](O)CC1=CC[C@@H]1[C@@H]2CC[C@]2(C)C(c3ccno3)=CC[C@@H]12` it was 108 nM.
`Cn1nccc1C1=CCC2C3CC=C4CC(O)CC[C@]4(C)C3CC[C@]12C` (some centres not stated) gave a Conc of 150 nM.
For the compound `CC(=O)O[C@H]1CC[C@@]2(C)C(=CC[C@H]3[C@@H]4CC[C@H](C5=CNC(C(C)=O)N5)[C@@]4(C)CC[C@@H]32)C1` (some centres not stated), the concentration for half-maximal inhibition (IC50) was found to be 100 nM.
Compound `CC(=O)O[C@H]1CC[C@@]2(C)C(=CC[C@H]3[C@@H]4CC[C@H](c5c[nH]cn5)[C@@]4(C)CC[C@@H]32)C1` returned a half-maximal inhibitory concentration (IC50) of 199 nM.
The same measure, in the same setting: in the case of `C[C@]12CC[C@H](O)CC1=CC[C@@H]1[C@@H]2CC[C@]2(C)C(c3ccn[nH]3)=CC[C@@H]12` it was 42 nM.
Take `C[C@]12CCC3C(CC=C4CC(O)CC[C@@]43C)C1CCC2c1ncc[nH]1` (some centres not stated): the Conc amounted to 400 nM.
With `Cn1ccc(C2=CCC3C4CC=C5CC(O)CC[C@]5(C)C4CC[C@]23C)n1` (some centres not stated), the Conc is 150 nM.
Same read-out and setting: in the case of `Cc1nc(C2CCC3C4CC=C5CC(O)CC[C@]5(C)C4CC[C@]23C)co1` (some centres not stated) it was 400 nM.
For the compound `C[C@]12CCC(=O)C=C1CCC1C2CC[C@]2(C)C(c3ccn[nH]3)=CCC12` (some centres not stated), the IC50 turned out to be 59 nM.
`C[C@]12CC[C@H](O)CC1=CC[C@@H]1[C@@H]2CC[C@@]2(C)[C@H]1CC1O[C@]12c1cnc[nH]1` (some centres not stated): the IC50 was determined as 430 nM.
The compound `C[C@]12CCC3C(CC=C4CC(O)CC[C@@]43C)C1CCC2c1ccno1` (some centres not stated) came in with a Conc of 150 nM.
In turn, `C[C@]12CCC(O)CC1=CCC1C2CC[C@@]2(C)C1CC[C@@H]2c1c[nH]c(-c2ccccc2)n1` (some centres not stated) returned a Conc of 400 nM.
On the same count and under the same terms, in the case of `C[C@]12CCC3C(CC=C4CC(O)CC[C@@]43C)C1CCC2c1ccn[nH]1` (some centres not stated) it was 150 nM.
Compound `C[C@]12CCC(=O)C=C1CCC1C2CC[C@@]2(C)C1CC[C@]2(O)c1c[nH]cn1` (some centres not stated) came in with a 50% inhibitory concentration (IC50) of 1200 nM.
`C[C@]12CCC(O)CC1=CCC1C2CC[C@]2(C)C(c3ccnn3-c3ccccc3)=CCC12` (some centres not stated) displayed a Conc of 150 nM.
On to `CC(C1N=CC=N1)[C@H]1CCC2C3CCC4=CC(=O)CC[C@]4(C)C3CC[C@@]21C` (some centres not stated), for which the IC50 is > 30000 nM.
The same measure, in the same setting: under `C[C@]12CCC3C(CC=C4CC(O)CC[C@@]43C)C1CCC2c1ccon1` (some centres not stated) stands 1110 nM.

The target in another series is T1, Steroid 17-alpha-hydroxylase/17,20 lyase. Briefly: Percent inhibition of human testicular microsomal Cytochrome P450 17A1. On the set-up: concentration or dose not given beside the values. In outline: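 Human testis microsomes were incubated 60 min at 34 °C under O2 with 10 μM [21-3H]-17α-hydroxypregnenolone and NADPH-generating system (pH 7.4). Test compound was present at a single 150 or 400 nM. Inhibition was read from [3H]acetic acid released to the aqueous phase after chloroform extraction.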
For the compound `Cc1ncc([C@H]2CC[C@H]3[C@@H]4CC=C5C[C@@H](O)CC[C@]5(C)[C@H]4CC[C@]23C)[nH]1`, the Inhibition is listed as 26%.
The compound `Cn1nccc1C1=CCC2C3CC=C4CC(O)CC[C@]4(C)C3CC[C@]12C` (some centres not stated) displayed an Inhibition of 12%.
Same read-out and setting: under `C[C@]12CCC3C(CC=C4CC(O)CC[C@@]43C)C1CCC2c1ncc[nH]1` (some centres not stated) stands 24%; under `Cn1ccc(C2=CCC3C4CC=C5CC(O)CC[C@]5(C)C4CC[C@]23C)n1` (some centres not stated), 25%; under `Cc1nc(C2CCC3C4CC=C5CC(O)CC[C@]5(C)C4CC[C@]23C)co1` (some centres not stated), 21%.
Same read-out and setting: in the case of `C[C@]12CCC3C(CC=C4CC(O)CC[C@@]43C)C1CCC2c1ccno1` (some centres not stated) it was 21%; in that of `C[C@]12CCC(O)CC1=CCC1C2CC[C@@]2(C)C1CC[C@@H]2c1c[nH]c(-c2ccccc2)n1` (some centres not stated), 21%; in that of `C[C@]12CCC3C(CC=C4CC(O)CC[C@@]43C)C1CCC2c1ccn[nH]1` (some centres not stated), 20%.
Same read-out and setting: under `C[C@]12CCC(O)CC1=CCC1C2CC[C@]2(C)C(c3ccnn3-c3ccccc3)=CCC12` (some centres not stated) stands 11%.

A further series concerns the target T2, Steroid 17-alpha-hydroxylase/17,20 lyase (Rattus norvegicus, UniProt P11715).
T2 sequence (P11715 whole entry): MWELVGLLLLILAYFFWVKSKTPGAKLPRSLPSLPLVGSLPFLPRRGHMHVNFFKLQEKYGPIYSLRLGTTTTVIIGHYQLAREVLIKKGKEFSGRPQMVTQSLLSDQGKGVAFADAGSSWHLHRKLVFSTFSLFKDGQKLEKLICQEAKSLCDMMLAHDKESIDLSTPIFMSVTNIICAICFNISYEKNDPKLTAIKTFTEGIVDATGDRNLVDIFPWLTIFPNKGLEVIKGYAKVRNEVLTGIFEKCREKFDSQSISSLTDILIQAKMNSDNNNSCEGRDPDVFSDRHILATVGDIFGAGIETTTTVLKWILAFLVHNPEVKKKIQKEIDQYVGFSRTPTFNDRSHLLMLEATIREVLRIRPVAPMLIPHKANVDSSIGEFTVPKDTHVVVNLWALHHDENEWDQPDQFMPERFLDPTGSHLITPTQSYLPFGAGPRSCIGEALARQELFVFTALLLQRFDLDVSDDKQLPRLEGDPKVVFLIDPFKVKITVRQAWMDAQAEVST
The series can be described thus: Inhibition of rat testicular microsomal Cytochrome P450 17A1. Put shortly:
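Adult Sprague-Dawley rat (200-250 g) testicular microsomes, about 90 µg protein. [21-3H]-17α-hydroxypregnenolone was used at 10 µM total. Cofactors were NADP 65 µM, glucose 6-phosphate 0.71 mM and G6PDH 0.13 IU in phosphate buffer pH 7.4. Compounds were preincubated 10 min, then reacted 60 min under O2 at 34 °C. Released [3H]acetic acid was counted after chloroform extraction and charcoal treatment.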
On to `C[C@]12CC[C@H]3[C@@H](CC=C4C[C@@H](O)CC[C@@]43C)[C@@H]1CC[C@@H]2c1cnc[nH]1`, for which the IC50 was determined as 91 nM.
`C[C@]12CCC(=O)C=C1CCC1C2CC[C@]2(C)C(c3ccno3)=CCC12` (some centres not stated): the IC50 amounted to 32 nM.
With `C[C@]12CCC(=O)C=C1CCC1C2CC[C@@]2(C)C1CC[C@@H]2c1cnc[nH]1` (some centres not stated), the IC50 was 79 nM.
The compound `Cc1ncc([C@H]2CC[C@H]3[C@@H]4CC=C5C[C@@H](O)CC[C@]5(C)[C@H]4CC[C@]23C)[nH]1` displayed an IC50 of 4810 nM.
The same measure, in the same setting: in the case of `CC(=O)N1CCN(c2ccc(OC[C@H]3CO[C@](Cn4ccnc4)(c4ccc(Cl)cc4Cl)O3)cc2)CC1` [KETOCONAZOLE] it was 1070 nM; in that of `C[C@]12CC[C@H](O)CC1=CC[C@@H]1[C@@H]2CC[C@]2(C)C(c3c[nH]cn3)=CC[C@@H]12`, 49 nM.
On the same count and under the same terms, in the case of `C[C@]12CCC(=O)C=C1CCC1C2CC[C@]2(C)C(c3cnc[nH]3)=CCC12` (some centres not stated) it was 14 nM; in that of `C[C@]12CC[C@H](O)CC1=CC[C@@H]1[C@@H]2CC[C@]2(C)C(c3ccno3)=CC[C@@H]12`, 84 nM; in that of `CC(=O)O[C@H]1CC[C@@]2(C)C(=CC[C@H]3[C@@H]4CC[C@H](C5=CNC(C(C)=O)N5)[C@@]4(C)CC[C@@H]32)C1` (some centres not stated), 5460 nM.
Same read-out and setting: under `C[C@]12CC[C@H](O)CC1=CC[C@@H]1[C@@H]2CC[C@]2(C)C(c3ccn[nH]3)=CC[C@@H]12` stands 28 nM.
Consider `C[C@]12CCC(=O)C=C1CCC1C2CC[C@]2(C)C(c3ccn[nH]3)=CCC12` (some centres not stated), for which the IC50 turned out to be 76 nM.

Another series has as its target T2, Steroid 17-alpha-hydroxylase/17,20 lyase. Briefly: Percent inhibition of rat testicular microsomal Cytochrome P450 17A1. Also noted: concentration or dose not given beside the values. Put shortly:
(§1)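 Single-concentration screen at 1500 nM using adult Sprague-Dawley rat testis microsomes. Incubation: 10 μM [21-3H]-17α-hydroxypregnenolone with NADPH-generating system, pH 7.4, 60 min, 34 °C, under O2. Percent inhibition was read from tritiated acetic acid in the aqueous phase after chloroform extraction of steroids.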
Compound `C[C@]12CCC(=O)C=C1CCC1C2CC[C@@]2(C)C1CC[C@@H]2C1N=CC=N1` (some centres not stated) displayed an Inhibition of 25%.
Same read-out and setting: under `C[C@]12CC[C@H](O)CC1=CC[C@@H]1[C@@H]2CC[C@]2(C)C(c3ncc[nH]3)=CC[C@@H]12` stands 65%.
On the same count and under the same terms, under `CC(=O)O[C@H]1CC[C@@]2(C)C(=CC[C@@H]3[C@@H]2CC[C@]2(C)C(c4cnc[nH]4)=CC[C@@H]32)C1` stands 92%.
Take `CC(=O)O[C@H]1CC[C@@]2(C)C(=CC[C@H]3[C@@H]4CC[C@H](c5c[nH]cn5)[C@@]4(C)CC[C@@H]32)C1`: the Inhibition is given as 55%.
Same read-out and setting: under `C[C@]12CCC3C(CC=C4CC(O)CC[C@@]43C)C1CCC2c1ncc[nH]1` (some centres not stated) stands 19%; under `C[C@]12CCC3C(CC=C4CC(O)CC[C@@]43C)C1CCC2c1ccno1` (some centres not stated), 93%.
As for `C[C@]12CCC3C(CC=C4CC(O)CC[C@@]43C)C1CCC2c1ccn[nH]1` (some centres not stated), the Inhibition is reported as 92%.
The compound `C[C@]12CCC3C(CC=C4CC(O)CC[C@@]43C)C1CCC2c1ccon1` (some centres not stated) came in with an Inhibition of 54%.

A further series has the same target. Briefly: Percent inhibition of rat testicular microsomal Cytochrome P450 17A1; No Inhibition. In outline: as §1
Consider `Cn1nccc1C1=CCC2C3CC=C4CC(O)CC[C@]4(C)C3CC[C@]12C` (some centres not stated), for which the Inhibition result is reported as “Not Active”.
On the same count and under the same terms, in the case of `Cn1ccc(C2=CCC3C4CC=C5CC(O)CC[C@]5(C)C4CC[C@]23C)n1` (some centres not stated) it was “Not Active”.
In the case of `Cc1nc(C2CCC3C4CC=C5CC(O)CC[C@]5(C)C4CC[C@]23C)co1` (some centres not stated), the Inhibition result was “Not Active”.
Still for that read-out and setting: under `C[C@]12CCC(O)CC1=CCC1C2CC[C@@]2(C)C1CC[C@@H]2c1c[nH]c(-c2ccccc2)n1` (some centres not stated) stands “Not Active”; under `C[C@]12CCC(O)CC1=CCC1C2CC[C@]2(C)C(c3ccnn3-c3ccccc3)=CCC12` (some centres not stated), “Not Active”.
